This passage reports retention time and Activity results from ChEMBL document CHEMBL1773037, “Evaluation of superior BACE1 cleavage sequences containing unnatural amino acids” (Bioorg Med Chem, 2011).

Experiment [1] deals with Beta-secretase 1 (Homo sapiens) (UniProt P56817). Put plainly: Activity of recombinant BACE assessed as retention time of C-terminal fragment by HPLC method.
Experiment [2] has the same target. Briefly: Activity of recombinant BACE assessed as retention time of substrate by HPLC method.
For experiment [3] the target is unchanged. Briefly: Activity of recombinant BACE assessed as substrate cleavage at 300 uM after 3 hrs by HPLC analysis. In outline:
(§1)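 Individually synthesized, purified substrates at 300 µM in 40 mM AcONa buffer, pH 4.5, 37 °C. rBACE1 used at 60 nM (P1, P4 substrates), 30 nM (P2, P3 substrates) or 10 nM (P1' substrates and the dodecapeptide). Aliquots taken at 0, 1 and 3 h, quenched with 7 M GuHCl, and the decrease in each substrate peak monitored by HPLC.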

For experiment [4] the target is unchanged. Briefly: Activity of recombinant BACE assessed as retention time of N-terminal fragment by HPLC method.
For experiment [5] the target is unchanged. Briefly: Activity of recombinant BACE assessed as substrate cleavage after 1 hr by HPLC analysis.
Experiment [6] has the same target. Put plainly: Activity of recombinant BACE assessed as substrate cleavage upto 3 hrs by HPLC analysis. In outline:
as §1

Active and inactive are the calls of the source. The rule behind the calls is not given here. Non-standard residues stand in square brackets, D forms with d. Residues, ends and D or L forms follow the SMILES beside them. 2Thi = N[C@@H](Cc1cccs1)C(=O)O; Cha = N[C@@H](CC1CCCCC1)C(=O)O; Cit = NC(=O)NCCC[C@H](N)C(=O)O; Phg = N[C@H](C(=O)O)c1ccccc1; Tle = CC(C)(C)[C@H](N)C(=O)O; Nva = CCC[C@H](N)C(=O)O; Abu = CC[C@H](N)C(=O)O

Beta-secretase 1 (Homo sapiens), sequence (P56817 whole entry, the tested form may be a part): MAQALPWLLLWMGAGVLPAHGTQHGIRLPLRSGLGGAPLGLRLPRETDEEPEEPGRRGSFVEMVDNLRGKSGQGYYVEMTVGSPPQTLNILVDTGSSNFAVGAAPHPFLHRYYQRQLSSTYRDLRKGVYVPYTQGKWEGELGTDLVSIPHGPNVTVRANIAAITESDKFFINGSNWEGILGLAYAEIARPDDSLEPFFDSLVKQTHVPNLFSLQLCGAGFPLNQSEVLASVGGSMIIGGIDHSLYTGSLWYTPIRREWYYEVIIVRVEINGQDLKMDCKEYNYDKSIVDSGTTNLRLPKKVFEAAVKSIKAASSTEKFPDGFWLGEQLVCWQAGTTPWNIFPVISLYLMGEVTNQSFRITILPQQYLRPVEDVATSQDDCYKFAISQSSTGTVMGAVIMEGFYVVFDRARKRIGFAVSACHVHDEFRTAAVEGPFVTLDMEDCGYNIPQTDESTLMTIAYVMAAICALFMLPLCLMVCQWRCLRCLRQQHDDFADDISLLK

In the case of `CC[C@H](NC(=O)[C@H](CC(N)=O)NC(=O)[C@@H](NC(=O)[C@H](CCC(=O)O)NC(=O)[C@H](CO)NC(=O)[C@@H](N)[C@@H](C)CC)C(C)C)C(=O)N[C@@H](CC(=O)O)C(=O)N[C@@H](C)C(=O)N[C@@H](CCC(=O)O)C(=O)N[C@@H](Cc1ccccc1)C(=O)N[C@@H](CCCNC(=N)N)C(=O)N[C@@H](Cc1cnc[nH]1)C(N)=O` (H-ISEVN[Abu]DAEFRH-NH2), the retention time in experiment [1] was 0.217 h; in experiment [2], 0.409 h. Further, the result in experiment [3] was Active.

Turning to `CC[C@H](C)[C@H](N)C(=O)N[C@@H](CO)C(=O)N[C@@H](CCC(=O)O)C(=O)N[C@H](C(=O)N[C@@H](CC(N)=O)C(=O)N[C@H](C(=O)N[C@@H](CC(=O)O)C(=O)N[C@@H](C)C(=O)N[C@@H](CCC(=O)O)C(=O)N[C@@H](Cc1ccccc1)C(=O)N[C@@H](CCCNC(=N)N)C(=O)N[C@@H](Cc1cnc[nH]1)C(N)=O)C(C)(C)C)C(C)C` (H-ISEVN[Tle]DAEFRH-NH2), the figures for the retention time in experiment [1] and in experiment [2] were 0.217 h and 0.479 h, respectively.

In the case of `CC[C@H](C)[C@H](N)C(=O)N[C@@H](CO)C(=O)N[C@@H](CCC(=O)O)C(=O)N[C@H](C(=O)N[C@@H](CC(N)=O)C(=O)N[C@@H](CC1CCCCC1)C(=O)N[C@@H](CC(=O)O)C(=O)N[C@@H](C)C(=O)N[C@@H](CCC(=O)O)C(=O)N[C@@H](Cc1ccccc1)C(=O)N[C@@H](CCCNC(=N)N)C(=O)N[C@@H](Cc1cnc[nH]1)C(N)=O)C(C)C` (H-ISEVN[Cha]DAEFRH-NH2), the retention time in experiment [1] was 0.217 h; in experiment [2], 0.573 h.

With `CCC[C@H](NC(=O)[C@H](CC(N)=O)NC(=O)[C@@H](NC(=O)[C@H](CCC(=O)O)NC(=O)[C@H](CO)NC(=O)[C@@H](N)[C@@H](C)CC)C(C)C)C(=O)N[C@@H](CC(=O)O)C(=O)N[C@@H](C)C(=O)N[C@@H](CCC(=O)O)C(=O)N[C@@H](Cc1ccccc1)C(=O)N[C@@H](CCCNC(=N)N)C(=O)N[C@@H](Cc1cnc[nH]1)C(N)=O` (H-ISEVN[Nva]DAEFRH-NH2), the values for the retention time in experiment [1] and in experiment [2] were 0.217 h and 0.45 h, respectively. In experiment [3], the outcome was Active.

Regarding `CC[C@H](C)[C@H](N)C(=O)N[C@@H](CCCCN)C(=O)N[C@H](C(=O)N[C@@H](CCC(=O)O)C(=O)N[C@@H](CCC(=O)O)C(=O)N[C@H](C(=O)N[C@@H](CO)C(=O)N[C@@H](CCC(=O)O)C(=O)N[C@H](C(=O)N[C@@H](CC(N)=O)C(=O)N[C@@H](CC(C)C)C(=O)N[C@@H](CC(=O)O)C(=O)N[C@@H](C)C(=O)N[C@@H](CCC(=O)O)C(=O)N[C@@H](Cc1ccccc1)C(=O)N[C@@H](CCCNC(=N)N)C(=O)N[C@@H](Cc1cnc[nH]1)C(=O)N[C@@H](CC(=O)O)C(=O)N[C@@H](CO)C(=O)NCC(N)=O)C(C)C)[C@@H](C)CC)[C@@H](C)O`, the values for the retention time in experiment [1], in experiment [4] and in experiment [2] were 0.082 h, 0.289 h and 0.297 h, respectively. In addition, the Activity in experiment [5] is 20%.

In the case of `CCC[C@H](NC(=O)[C@@H](NC(=O)[C@H](CCC(=O)O)NC(=O)[C@H](CO)NC(=O)[C@@H](N)[C@@H](C)CC)C(C)C)C(=O)N[C@@H](CC(C)C)C(=O)N[C@@H](CC(=O)O)C(=O)N[C@@H](C)C(=O)N[C@@H](CCC(=O)O)C(=O)N[C@@H](Cc1ccccc1)C(=O)N[C@@H](CCCNC(=N)N)C(=O)N[C@@H](Cc1cnc[nH]1)C(N)=O` (H-ISEV[Nva]LDAEFRH-NH2), in experiment [2], the retention time is 0.521 h. Besides, in experiment [3], the result was Active.

For the compound `CC[C@H](C)[C@H](N)C(=O)N[C@@H](CO)C(=O)N[C@H](C(=O)N[C@H](C(=O)N[C@@H](CC(N)=O)C(=O)N[C@@H](CC(C)C)C(=O)N[C@@H](CC(=O)O)C(=O)N[C@@H](C)C(=O)N[C@@H](CCC(=O)O)C(=O)N[C@@H](Cc1ccccc1)C(=O)N[C@@H](CCCNC(=N)N)C(=O)N[C@@H](Cc1cnc[nH]1)C(N)=O)C(C)C)c1ccccc1` (H-IS[Phg]VNLDAEFRH-NH2), in experiment [2], the retention time is 0.582 h. The result in experiment [3] was Active.

As to `CCC[C@H](NC(=O)[C@H](CC(C)C)NC(=O)[C@H](CC(N)=O)NC(=O)[C@@H](NC(=O)[C@H](CCC(=O)O)NC(=O)[C@H](CO)NC(=O)[C@@H](N)[C@@H](C)CC)C(C)C)C(=O)N[C@@H](C)C(=O)N[C@@H](CCC(=O)O)C(=O)N[C@@H](Cc1ccccc1)C(=O)N[C@@H](CCCNC(=N)N)C(=O)N[C@@H](Cc1cnc[nH]1)C(N)=O` (H-ISEVNL[Nva]AEFRH-NH2), in experiment [2], the retention time was found to be 0.622 h. Further, in experiment [3], the outcome was Active.

Consider `CC[C@H](C)[C@H](N)C(=O)N[C@@H](CO)C(=O)N[C@@H](CCC(=O)O)C(=O)N[C@H](C(=O)N[C@@H](CC(=O)O)C(=O)N[C@@H](CC(C)C)C(=O)N[C@@H](CC(=O)O)C(=O)N[C@@H](C)C(=O)N[C@@H](CCC(=O)O)C(=O)N[C@@H](Cc1ccccc1)C(=O)N[C@@H](CCCNC(=N)N)C(=O)N[C@@H](Cc1cnc[nH]1)C(N)=O)C(C)C` (H-ISEVDLDAEFRH-NH2), for which, in experiment [2], the retention time is 0.49 h. The outcome in experiment [3] was Active.

With `CC[C@H](C)[C@H](N)C(=O)N[C@@H](CO)C(=O)N[C@@H](CCC(=O)O)C(=O)N[C@H](C(=O)N[C@@H](CC(N)=O)C(=O)N[C@@H](CCCNC(N)=O)C(=O)N[C@@H](CC(=O)O)C(=O)N[C@@H](C)C(=O)N[C@@H](CCC(=O)O)C(=O)N[C@@H](Cc1ccccc1)C(=O)N[C@@H](CCCNC(=N)N)C(=O)N[C@@H](Cc1cnc[nH]1)C(N)=O)C(C)C` (H-ISEVN[Cit]DAEFRH-NH2), the retention time in experiment [1] was 0.217 h; in experiment [2], 0.344 h. Further, in experiment [3], the result was Active.

Consider `CCC[C@H](NC(=O)[C@H](Cc1cccs1)NC(=O)[C@H](Cc1cccs1)NC(=O)[C@@H](NC(=O)[C@H](CCC(=O)O)NC(=O)[C@H](CO)NC(=O)[C@@H](N)[C@@H](C)CC)[C@@H](C)CC)C(=O)N[C@@H](C)C(=O)N[C@@H](CCC(=O)O)C(=O)N[C@@H](Cc1ccccc1)C(=O)N[C@@H](CCCNC(=N)N)C(=O)N[C@@H](Cc1cnc[nH]1)C(N)=O` (H-ISEI[2Thi][2Thi][Nva]AEFRH-NH2), for which the Activity in experiment [6] was 90%. Moreover, the retention time in experiment [2] was 0.658 h.

As to `CC[C@H](C)[C@H](N)C(=O)N[C@@H](CO)C(=O)N[C@@H](CCC(=O)O)C(=O)N[C@H](C(=O)N[C@@H](CC(N)=O)C(=O)N[C@@H](CC(C)C)C(=O)N[C@@H](CC(=O)O)C(=O)N[C@@H](C)C(=O)N[C@@H](CCC(=O)O)C(=O)N[C@@H](Cc1ccccc1)C(=O)N[C@@H](CCCNC(=N)N)C(=O)N[C@@H](Cc1cnc[nH]1)C(N)=O)C(C)C` (H-ISEVNLDAEFRH-NH2), the figures for the retention time in experiment [1], in experiment [4] and in experiment [2] were 0.217 h, 0.429 h and 0.487 h, respectively. For the same compound, the figures for the Activity in experiment [6] and in experiment [3] were 10% and 50%, respectively.

`CC[C@H](C)[C@H](N)C(=O)N[C@@H](CO)C(=O)N[C@@H](CCC(=O)O)C(=O)N[C@H](C(=O)N[C@@H](CC(N)=O)C(=O)N[C@H](C(=O)N[C@@H](CC(=O)O)C(=O)N[C@@H](C)C(=O)N[C@@H](CCC(=O)O)C(=O)N[C@@H](Cc1ccccc1)C(=O)N[C@@H](CCCNC(=N)N)C(=O)N[C@@H](Cc1cnc[nH]1)C(N)=O)c1ccccc1)C(C)C` (H-ISEVN[Phg]DAEFRH-NH2): the retention time turned out to be 0.217 h in experiment [1] and 0.459 h in experiment [2]. In experiment [3], the outcome was Active.

Regarding `CC[C@H](C)[C@H](N)C(=O)N[C@@H](CO)C(=O)N[C@@H](CCC(=O)O)C(=O)N[C@H](C(=O)N[C@@H](CC(N)=O)C(=O)N[C@@H](Cc1cccs1)C(=O)N[C@@H](CC(=O)O)C(=O)N[C@@H](C)C(=O)N[C@@H](CCC(=O)O)C(=O)N[C@@H](Cc1ccccc1)C(=O)N[C@@H](CCCNC(=N)N)C(=O)N[C@@H](Cc1cnc[nH]1)C(N)=O)C(C)C` (H-ISEVN[2Thi]DAEFRH-NH2), the retention time in experiment [1] turned out to be 0.217 h; in experiment [4] it was 0.429 h; in experiment [2] it was 0.483 h. In addition, the Activity in experiment [3] amounted to 70%.

Take `CC[C@H](C)[C@H](N)C(=O)N[C@@H](CO)C(=O)N[C@@H](CCC(=O)O)C(=O)N[C@H](C(=O)N[C@@H](CCSC)C(=O)N[C@@H](CC(C)C)C(=O)N[C@@H](CC(=O)O)C(=O)N[C@@H](C)C(=O)N[C@@H](CCC(=O)O)C(=O)N[C@@H](Cc1ccccc1)C(=O)N[C@@H](CCCNC(=N)N)C(=O)N[C@@H](Cc1cnc[nH]1)C(N)=O)C(C)C` (H-ISEVMLDAEFRH-NH2): the retention time in experiment [2] came out at 0.521 h. Besides, the result in experiment [3] was Active.
